Results reported in ChEMBL document CHEMBL2176949 (J Med Chem, 2012).

Experiments:
[1] = target: Neuronal acetylcholine receptor; alpha4/beta2 (Rattus norvegicus, UniProt P09483+P12390); assay: Binding affinity to rat alpha4beta2 nAChR
[2] = target: T1, Neuronal acetylcholine receptor subunit alpha-7 (Rattus norvegicus, UniProt Q05941); assay: Binding affinity to rat alpha7 nAChR
[3] = target: T2, Neuronal acetylcholine receptor; alpha4/beta2 (Homo sapiens, UniProt P17787+P43681); assay: Agonist activity at human alpha4beta2 nAChR low sensitivity form expressed in human SH-EP1 cells assessed as increase in calcium flux by FLIPR; format: functional, cell-based
[4] = target: Nicotinic acetylcholine receptor alpha6/alpha3/beta2/beta3 (Rattus norvegicus) (UniProt P04757+P12390+P12391+P43143); assay: Agonist activity at alpha6/alpha3beta2beta3 nAChR in Sprague-Dawley rat striatal synaptosomes assessed as induction of dopamine release relative to 10 uM nicotine; format: functional, subcellular; details: Brain
[5] = target: T2, Neuronal acetylcholine receptor; alpha4/beta2; assay: Agonist activity at human alpha4beta2 nAChR high sensitivity form expressed in human SH-EP1 cells assessed as increase in calcium flux by FLIPR; format: functional, cell-based
[6] = target: Nicotinic acetylcholine receptor alpha6/alpha3/beta2/beta3 (Rattus norvegicus, UniProt P04757+P12390+P12391+P43143); assay: Agonist activity at alpha6/alpha3beta2beta3 nAChR in Sprague-Dawley rat striatal synaptosomes assessed as induction of dopamine release; format: functional, subcellular, Brain
[7] = Agonist activity at human nAChR alpha6/alpha3beta2beta3 V273S mutant expressed in HEK293T cells by FLIPR; format: functional, cell-based; details: HEK-293T
[8] = target: T2, Neuronal acetylcholine receptor; alpha4/beta2; assay: Agonist activity at human alpha4beta2 nAChR high sensitivity form expressed in human SH-EP1 cells assessed as increase in calcium flux by FLIPR relative to 10 uM nicotine; format: functional, cell-based
[9] = target: T2, Neuronal acetylcholine receptor; alpha4/beta2; assay: Agonist activity at human alpha4beta2 nAChR expressed in human SH-EP1 cells by whole cell voltage clamp based electrophysiology method relative to 1 mM acetylcholine; format: functional
Method in brief: (§1)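 Whole-cell voltage clamp at -60 mV, room temperature (22 ± 1 °C), one cell per agonist load, Dynaflow fast application. Agonist applied 1 s for α4β2 and 0.5 s for α7, with 30 s washout. Tris-based pipette solution, pH 7.3. Concentration-response data fitted to the Hill equation, with α4β2 fitted as the sum of two Hill equations. Max % relative to 1 mM ACh.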

[10] = target: T2, Neuronal acetylcholine receptor; alpha4/beta2; assay: Agonist activity at human alpha4beta2 nAChR low sensitivity form expressed in human SH-EP1 cells assessed as increase in calcium flux by FLIPR relative to 10 uM nicotine; format: functional, cell-based
[11] = target: T3, Neuronal acetylcholine receptor; alpha3/beta4 (Homo sapiens, UniProt P30926+P32297); assay: Agonist activity at human alpha3beta4 nAChR expressed in human SH-SY5Y cells assessed as increase in calcium flux by FLIPR relative to 10 uM nicotine; format: functional, cell-based
[12] = target: T2, Neuronal acetylcholine receptor; alpha4/beta2; assay: Displacement of [3H]nicotine from human alpha4beta2 nAChR expressed in human SH-EP1 cells; format: cell-based
Method in brief: (§2)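 Binding to membranes from the cell lines: homogenised in PBS pH 7.4, spun at 40000g for 20 min at 4 °C, then incubated 2 h on ice in PBS with competitor (0.001 nM to 100 μM) and radioligand. Filters washed in ice-cold PBS and counted by scintillation. IC50 from nonlinear regression; Ki by Cheng-Prusoff. Minimum of three assays, ± SEM.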

[13] = target: T2, Neuronal acetylcholine receptor; alpha4/beta2; assay: Agonist activity at human alpha4beta2 nAChR expressed in human SH-EP1 cells by whole cell voltage clamp based electrophysiology method; format: functional; method in brief: as §1
[14] = Agonist activity at rat alpha7 nAChR T6'S59 mutant expressed in rat GH4C1 cells by whole cell voltage clamp based electrophysiology method; format: functional; details: GH4-C1; method in brief: as §1
[15] = Agonist activity at human nAChR alpha6/alpha3beta2beta3 V273S mutant expressed in HEK293T cells by FLIPR relative to 10 uM nicotine; format: functional, HEK-293T
[16] = target: Neuronal acetylcholine receptor subunit alpha-7 (Homo sapiens, UniProt P36544); assay: Displacement of [3H]epibatidine from human alpha7 nAChR expressed in human HEK/RIC3 cells; format: cell-based; method in brief: as §2
[17] = target: Neuronal acetylcholine receptor; alpha3/alpha6/beta2/beta3 (Homo sapiens, UniProt P17787+P32297+Q05901+Q15825); assay: Displacement of [3H]epibatidine from human alpha6/alpha3beta2beta3 nAChR expressed in HEK293T cells
[18] = target: T3, Neuronal acetylcholine receptor; alpha3/beta4; assay: Agonist activity at human alpha3beta4 nAChR expressed in human SH-SY5Y cells assessed as increase in calcium flux by FLIPR; format: functional, cell-based
[19] = Agonist activity at rat alpha7 nAChR T6'S59 mutant expressed in rat GH4C1 cells by whole cell voltage clamp based electrophysiology method relative to 1 mM acetylcholine; format: functional, GH4-C1; method in brief: as §1
[20] = target: T3, Neuronal acetylcholine receptor; alpha3/beta4; assay: Displacement of [3H]epibatidine from human alpha3beta4 nAChR expressed in human SH-SY5Y cells; format: cell-based; method in brief: as §2
[21] = target: T1, Neuronal acetylcholine receptor subunit alpha-7; assay: Agonist activity at rat alpha7 nAChR expressed in Xenopus laevis oocytes by two-electrode voltage clamp assay; format: functional, cell-based, Oocyte
[22] = target: T1, Neuronal acetylcholine receptor subunit alpha-7; assay: Binding affinity to rat alpha7 nAChR expressed in Xenopus laevis oocytes; format: cell-based, Oocyte
Homo sapiens [23] = organism: Homo sapiens; assay: Selectivity index, ratio of Ki for human alpha3beta4 nAChR to Ki for human alpha4beta2 nAChR
Homo sapiens [24] = organism: Homo sapiens; assay: Ratio of EC50 for human nAChR alpha6/alpha3beta2beta3 V273S mutant to Ki for human alpha6/alpha3beta2beta3 nAChR
[25] = target: Neuronal acetylcholine receptor subunit alpha-7 (Mus musculus, UniProt P49582)
Neuronal acetylcholine receptor subunit alpha-7 (Mus musculus, UniProt P49582), sequence (P49582 whole entry): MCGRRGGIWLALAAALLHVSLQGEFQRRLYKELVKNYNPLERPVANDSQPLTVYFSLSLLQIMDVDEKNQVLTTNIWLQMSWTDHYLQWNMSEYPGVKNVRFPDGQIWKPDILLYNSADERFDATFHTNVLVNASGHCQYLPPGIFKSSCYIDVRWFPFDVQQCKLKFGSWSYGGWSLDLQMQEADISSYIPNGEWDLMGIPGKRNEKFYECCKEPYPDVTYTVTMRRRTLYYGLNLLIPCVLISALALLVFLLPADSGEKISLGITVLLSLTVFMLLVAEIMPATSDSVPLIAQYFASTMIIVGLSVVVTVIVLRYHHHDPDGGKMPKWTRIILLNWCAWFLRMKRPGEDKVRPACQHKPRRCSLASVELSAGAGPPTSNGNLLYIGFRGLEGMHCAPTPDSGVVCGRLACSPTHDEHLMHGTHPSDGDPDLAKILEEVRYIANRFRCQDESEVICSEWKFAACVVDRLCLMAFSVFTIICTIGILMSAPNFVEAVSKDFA

T3 sequence (P30926 whole entry): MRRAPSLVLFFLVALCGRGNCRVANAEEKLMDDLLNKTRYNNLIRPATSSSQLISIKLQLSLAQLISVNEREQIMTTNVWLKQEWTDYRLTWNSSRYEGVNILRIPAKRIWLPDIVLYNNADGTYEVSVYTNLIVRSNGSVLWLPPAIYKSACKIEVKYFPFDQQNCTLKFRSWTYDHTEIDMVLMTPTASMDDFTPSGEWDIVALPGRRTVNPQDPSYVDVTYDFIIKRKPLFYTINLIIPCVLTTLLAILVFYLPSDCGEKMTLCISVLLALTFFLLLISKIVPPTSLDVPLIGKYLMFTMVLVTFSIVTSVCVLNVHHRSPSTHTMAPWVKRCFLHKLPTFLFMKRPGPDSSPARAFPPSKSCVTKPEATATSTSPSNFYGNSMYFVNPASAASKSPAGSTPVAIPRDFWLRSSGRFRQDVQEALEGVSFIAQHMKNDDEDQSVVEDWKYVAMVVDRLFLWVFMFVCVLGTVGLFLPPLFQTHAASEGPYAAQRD
T3 sequence (P32297 whole entry): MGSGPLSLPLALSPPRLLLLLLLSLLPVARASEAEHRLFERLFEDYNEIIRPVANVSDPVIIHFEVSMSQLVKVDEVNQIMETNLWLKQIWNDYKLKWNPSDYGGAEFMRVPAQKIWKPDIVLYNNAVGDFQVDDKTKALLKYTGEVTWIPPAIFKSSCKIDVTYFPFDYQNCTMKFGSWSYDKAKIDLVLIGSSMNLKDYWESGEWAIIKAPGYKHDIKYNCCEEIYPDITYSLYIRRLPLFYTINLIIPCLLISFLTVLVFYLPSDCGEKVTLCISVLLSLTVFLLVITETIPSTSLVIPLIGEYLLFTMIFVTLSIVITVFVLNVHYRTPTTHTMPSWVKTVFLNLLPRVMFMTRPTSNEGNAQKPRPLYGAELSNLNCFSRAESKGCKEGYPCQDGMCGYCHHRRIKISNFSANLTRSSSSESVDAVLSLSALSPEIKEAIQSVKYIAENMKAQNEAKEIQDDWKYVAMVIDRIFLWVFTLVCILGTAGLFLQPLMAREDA
Neuronal acetylcholine receptor; alpha3/alpha6/beta2/beta3, sequence (P17787 whole entry): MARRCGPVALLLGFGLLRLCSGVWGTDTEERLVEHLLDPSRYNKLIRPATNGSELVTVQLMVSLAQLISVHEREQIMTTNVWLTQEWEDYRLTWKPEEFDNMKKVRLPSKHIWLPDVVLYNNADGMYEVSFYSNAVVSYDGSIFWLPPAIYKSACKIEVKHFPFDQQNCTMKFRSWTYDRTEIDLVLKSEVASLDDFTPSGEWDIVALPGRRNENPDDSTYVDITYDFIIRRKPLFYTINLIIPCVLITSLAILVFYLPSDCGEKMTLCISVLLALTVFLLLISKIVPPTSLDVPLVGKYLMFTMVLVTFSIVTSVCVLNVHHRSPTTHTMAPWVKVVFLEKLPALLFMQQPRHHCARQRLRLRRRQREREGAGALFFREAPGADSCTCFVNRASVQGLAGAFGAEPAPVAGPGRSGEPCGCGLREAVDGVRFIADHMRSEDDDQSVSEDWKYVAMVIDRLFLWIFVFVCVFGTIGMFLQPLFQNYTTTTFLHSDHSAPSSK
Neuronal acetylcholine receptor; alpha3/alpha6/beta2/beta3, sequence (P32297 whole entry): as the sequence (P32297 whole entry) above
Neuronal acetylcholine receptor; alpha3/alpha6/beta2/beta3, sequence (Q15825 whole entry): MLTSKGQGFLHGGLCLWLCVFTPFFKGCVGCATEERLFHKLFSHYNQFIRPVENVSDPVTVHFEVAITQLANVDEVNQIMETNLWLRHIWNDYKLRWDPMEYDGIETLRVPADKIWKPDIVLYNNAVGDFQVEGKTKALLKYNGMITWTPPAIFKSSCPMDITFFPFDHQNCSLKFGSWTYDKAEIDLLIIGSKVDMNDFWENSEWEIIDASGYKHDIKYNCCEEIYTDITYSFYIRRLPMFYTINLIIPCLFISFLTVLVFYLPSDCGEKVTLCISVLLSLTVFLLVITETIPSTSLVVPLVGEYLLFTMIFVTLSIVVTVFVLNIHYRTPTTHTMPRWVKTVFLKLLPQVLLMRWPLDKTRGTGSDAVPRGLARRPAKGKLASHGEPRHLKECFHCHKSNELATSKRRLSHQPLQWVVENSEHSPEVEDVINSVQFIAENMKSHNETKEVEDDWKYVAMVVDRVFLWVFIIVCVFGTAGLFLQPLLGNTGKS
Neuronal acetylcholine receptor; alpha3/alpha6/beta2/beta3, sequence (Q05901 whole entry): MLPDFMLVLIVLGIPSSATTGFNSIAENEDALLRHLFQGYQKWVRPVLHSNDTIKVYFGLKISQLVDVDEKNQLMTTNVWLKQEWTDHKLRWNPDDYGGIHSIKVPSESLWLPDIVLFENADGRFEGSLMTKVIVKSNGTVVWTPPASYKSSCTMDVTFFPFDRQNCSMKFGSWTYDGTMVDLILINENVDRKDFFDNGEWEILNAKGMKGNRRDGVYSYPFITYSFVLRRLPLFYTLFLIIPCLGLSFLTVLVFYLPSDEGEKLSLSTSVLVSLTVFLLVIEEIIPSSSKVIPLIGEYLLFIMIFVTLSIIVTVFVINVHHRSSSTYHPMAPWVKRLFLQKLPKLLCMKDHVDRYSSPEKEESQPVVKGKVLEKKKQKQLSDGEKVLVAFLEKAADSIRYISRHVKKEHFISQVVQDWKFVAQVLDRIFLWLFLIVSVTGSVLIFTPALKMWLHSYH
T2 sequence (P17787 whole entry): as the sequence (P17787 whole entry) above
T2 sequence (P43681 whole entry): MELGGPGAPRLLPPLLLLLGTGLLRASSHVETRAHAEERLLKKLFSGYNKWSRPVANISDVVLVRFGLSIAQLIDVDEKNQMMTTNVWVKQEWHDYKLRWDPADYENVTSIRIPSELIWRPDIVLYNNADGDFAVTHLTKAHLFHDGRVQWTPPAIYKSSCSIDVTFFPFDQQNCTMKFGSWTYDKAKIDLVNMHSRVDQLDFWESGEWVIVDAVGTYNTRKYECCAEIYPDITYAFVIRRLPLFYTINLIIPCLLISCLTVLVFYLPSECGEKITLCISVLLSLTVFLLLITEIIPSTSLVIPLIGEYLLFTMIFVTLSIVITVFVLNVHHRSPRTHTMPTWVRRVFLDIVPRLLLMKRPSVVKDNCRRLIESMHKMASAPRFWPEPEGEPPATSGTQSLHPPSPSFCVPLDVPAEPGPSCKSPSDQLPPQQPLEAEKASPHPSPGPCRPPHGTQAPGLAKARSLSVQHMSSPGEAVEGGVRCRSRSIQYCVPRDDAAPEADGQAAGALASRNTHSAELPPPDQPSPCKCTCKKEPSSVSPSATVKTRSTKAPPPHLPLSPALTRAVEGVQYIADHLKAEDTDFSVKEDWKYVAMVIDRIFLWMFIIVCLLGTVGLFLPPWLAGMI
T1 sequence (Q05941 whole entry): as the sequence (P49582 whole entry) above, with R4G, T424A counted along it
Neuronal acetylcholine receptor subunit alpha-7 (Homo sapiens, UniProt P36544), sequence (P36544 whole entry): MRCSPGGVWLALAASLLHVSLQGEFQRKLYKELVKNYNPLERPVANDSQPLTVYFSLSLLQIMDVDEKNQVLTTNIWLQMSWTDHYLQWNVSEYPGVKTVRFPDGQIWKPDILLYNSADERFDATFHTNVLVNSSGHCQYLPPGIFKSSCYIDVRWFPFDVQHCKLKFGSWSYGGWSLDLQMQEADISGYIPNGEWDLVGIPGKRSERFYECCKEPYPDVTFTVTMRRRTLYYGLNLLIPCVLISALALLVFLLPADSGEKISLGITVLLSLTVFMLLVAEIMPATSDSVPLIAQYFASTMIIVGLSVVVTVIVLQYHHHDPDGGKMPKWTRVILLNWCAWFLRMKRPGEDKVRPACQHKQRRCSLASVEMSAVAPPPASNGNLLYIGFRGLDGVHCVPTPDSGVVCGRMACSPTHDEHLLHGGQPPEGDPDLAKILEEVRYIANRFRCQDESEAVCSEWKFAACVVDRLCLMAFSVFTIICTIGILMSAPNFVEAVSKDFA

SMILES	EC50 [3] [nM]	%max [4] [%]	EC50 [5] [nM]	EC50 [6] [nM]	EC50 [7] [nM]	%max [8] [%]	%max [9] [%]	%max [10] [%]	%max [11] [%]	Ki [12] [nM]	EC50 [13] [nM]	EC50 [14] [nM]	%max [15] [%]	Ki [16] [nM]	Ki [17] [nM]	EC50 [18] [nM]	%max [19] [%]	Ki [20] [nM]	other results
O=c1cccc2n1C[C@@H]1CNC[C@H]2C1 [CYTISINICLINE]	–	–	–	–	–	–	–	–	–	–	–	–	–	–	–	–	–	–	Ki [1]: 1 nM; Ki [2]: 8000 nM
CC(C)Oc1cncc(C2=CC3CC(C2)CN(C)C3)c1 (configuration not stated)	> 10000	63	> 10000	879	> 10000	1	10	3.3	15	2.2	3500	21300	0.2	> 10000	690	> 10000	60	1730	–
c1cnc2cc3c(cc2n1)[C@@H]1CNC[C@H]3C1 [VARENICLINE]	–	–	–	–	–	–	–	–	–	–	–	–	–	–	–	–	–	–	EC50 [21]: 18000 nM; Ki [22]: 300 nM
C1=C(c2cccnc2)C[C@@H]2CNC[C@H]1C2	35	49	2.3	1.4	15	111	32	131	139	0.1	50	20	82	1.3	1	73	28	23	Ratio Ki (Homo sapiens [23]): 230; Ratio (Homo sapiens [24]): 15
CC(C)Oc1cncc(C2=CC3CNCC(C2)C3)c1 (configuration not stated)	562	86	164	1090	> 10000	75	11	54	160	0.26	1400	2800	3	105	2.6	69	92	4.8	–
CN1C[C@H]2C=C(c3cccnc3)C[C@H](C2)C1	7660	27	> 10000	> 10000	> 10000	19	19	11	31	2.1	3500	3800	7	74	300	7530	100	534	–
C1=C(c2cncc(Oc3ccccc3)c2)CC2CNCC1C2 (configuration not stated)	654	57	62	718	> 10000	52	9	30	101	0.7	590	350	0	22	4.8	23	31	1.9	–
C1=C(c2cccnc2)C[C@H]2CNC[C@@H]1C2	12	73	2.3	0.95	14	114	40	129	142	0.2	100	30	110	1.2	0.95	37	20	4	Ratio Ki (Homo sapiens [23]): 20; Ratio (Homo sapiens [24]): 15
CN1CCC[C@H]1c1cccnc1 [NICOTINE]	–	–	–	–	–	–	–	–	–	–	–	–	–	–	–	–	–	–	Ki [25]: 244 nM
CN1C[C@@H]2C=C(c3cccnc3)C[C@@H](C2)C1	> 10000	13	6660	855	> 10000	53	18	17	25	9.4	3100	6000	9	70	320	> 10000	87	1800	–
N#Cc1ccncc1C1=CC2CNCC(C1)C2 (configuration not stated)	> 10000	–	3250	–	–	55	–	27	130	2.8	–	–	–	330	–	166	–	103	–
Clc1ccc(C2=CC3CNCC(C2)C3)cn1 (configuration not stated)	35	–	54	–	–	98	–	152	141	0.4	–	–	–	39	–	16	–	6.2	–
Clc1ccc(C2=CC3CNCC(C2)C3)nn1 (configuration not stated)	595	–	80	–	–	118	–	160	135	0.4	–	–	–	77	–	149	–	73	–
